Calls of active or inactive are those of the source. No cut-off for these calls is given here.
What was measured:
[1] = target: Cathepsin S (Homo sapiens, UniProt P25774); assay: Inhibition of human recombinant cathepsin S by fluorescence assay
Method in brief: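 Recombinant human Cat S, fluorometric readout using Z-Leu-Leu-Arg-AMC substrate; IC50 reported.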

[2] = target: T1, Cathepsin K (Homo sapiens, UniProt P43235); assay: Inhibition of human recombinant cathepsin K by fluorescence assay
T1 sequence (P43235 whole entry): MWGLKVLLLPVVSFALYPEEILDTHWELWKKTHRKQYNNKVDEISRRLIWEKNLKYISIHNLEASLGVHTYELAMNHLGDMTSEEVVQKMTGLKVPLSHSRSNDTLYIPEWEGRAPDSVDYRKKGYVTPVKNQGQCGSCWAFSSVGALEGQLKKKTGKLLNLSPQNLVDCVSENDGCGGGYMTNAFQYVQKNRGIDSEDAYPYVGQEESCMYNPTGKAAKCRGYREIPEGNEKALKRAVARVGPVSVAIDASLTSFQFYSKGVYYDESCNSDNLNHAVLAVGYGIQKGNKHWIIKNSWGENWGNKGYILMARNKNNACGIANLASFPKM
Method in brief: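 Fluorometric assay with recombinant human Cat K; Z-Phe-Arg-AMC substrate; IC50 determined.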

[3] = target: Procathepsin L (Homo sapiens, UniProt P07711); assay: Inhibition of human recombinant cathepsin L by fluorescence assay
Procathepsin L, sequence (P07711 whole entry): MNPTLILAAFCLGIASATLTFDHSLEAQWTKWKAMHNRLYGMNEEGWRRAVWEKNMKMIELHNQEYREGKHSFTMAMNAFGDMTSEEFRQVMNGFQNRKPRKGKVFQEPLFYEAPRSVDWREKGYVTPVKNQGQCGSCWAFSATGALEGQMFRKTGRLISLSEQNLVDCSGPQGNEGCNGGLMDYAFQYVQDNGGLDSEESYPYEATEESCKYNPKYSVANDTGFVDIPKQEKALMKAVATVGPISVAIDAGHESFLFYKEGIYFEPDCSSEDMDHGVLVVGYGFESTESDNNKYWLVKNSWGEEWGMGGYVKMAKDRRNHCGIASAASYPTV
Method in brief: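 Recombinant human Cat L measured fluorometrically with Z-Phe-Arg-AMC as substrate; IC50 reported.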

[4] = Cmax in Sprague-Dawley rat at 1.0 mg/kg, po; assay type: ADME, organism-based; parameters: dose 1 mg/kg, route oral; conditions: in vivo
[5] = AUC in Sprague-Dawley rat at 1.0 mg/kg, po; assay type: ADME, organism-based; parameters: dose 1 mg/kg, route oral; conditions: plasma
[6] = Plasma clearance in Sprague-Dawley rat at 1.0 mg/kg, iv or 3.0 mg/kg, po; assay type: ADME, organism-based
[7] = Half life in Sprague-Dawley rat at 1.0 mg/kg, iv; assay type: ADME, organism-based; parameters: dose 1 mg/kg, route intravenous; conditions: in vivo
[8] = Oral bioavailability in Sprague-Dawley rat at 3.0mg/kg, po; assay type: ADME, organism-based; conditions: in vivo, 3 mg/kg
[9] = target: Cathepsin S (Mus musculus) (UniProt O70370); assay: Inhibition of cathepsin S in mouse splenocytes assessed as MHC2 associated invariant chain degradation at 1 uM; assay type: cell-based
Method in brief: (§1)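 Cellular secondary assay in mouse splenocytes; degradation of MHC class II associated invariant chain monitored after compound exposure at a single concentration.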

[10] = target: Cathepsin S (Mus musculus) (UniProt O70370); assay: Inhibition of cathepsin S in mouse splenocytes assessed as MHC2 associated invariant chain degradation at 10 uM; assay type: cell-based; method in brief: as §1
[11] = Plasma clearance in Sprague-Dawley rat at 1.6 mg/kg, iv or 4.0 mg/kg, po; assay type: ADME, organism-based
[12] = Half life in Sprague-Dawley rat at 1.6 mg/kg, iv; assay type: ADME, organism-based; parameters: dose 1.6 mg/kg, route intravenous; conditions: in vivo
[13] = Oral bioavailability in Sprague-Dawley rat at 4.0 mg/kg, po; assay type: ADME, organism-based; conditions: in vivo

Cathepsin S, sequence (P25774 whole entry): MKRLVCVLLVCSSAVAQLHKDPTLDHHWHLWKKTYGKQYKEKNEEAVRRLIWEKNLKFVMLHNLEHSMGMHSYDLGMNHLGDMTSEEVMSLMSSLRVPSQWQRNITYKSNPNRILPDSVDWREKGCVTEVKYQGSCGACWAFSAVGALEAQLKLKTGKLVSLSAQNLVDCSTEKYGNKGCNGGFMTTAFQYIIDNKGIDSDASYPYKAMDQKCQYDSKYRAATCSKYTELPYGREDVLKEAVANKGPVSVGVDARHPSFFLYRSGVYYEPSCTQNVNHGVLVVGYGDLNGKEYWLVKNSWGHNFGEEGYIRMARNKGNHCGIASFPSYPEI

| SMILES | IC50 [1] [nM] | IC50 [2] [nM] | IC50 [3] [nM] | also measured |
| --- | --- | --- | --- | --- |
| N#Cc1ncc2cc(Cc3ccc(Cl)cc3)n(CCN3CCCCC3)c2n1 | > 1000 | > 1000 | > 1000 |  |
| CN(Cc1cc2cnc(C#N)nc2n1CCC1CCCCC1)c1ccccc1 | 52 | > 1000 | > 1000 |  |
| N#Cc1ncc2cc(COc3ccccn3)n(CCC3CCCCC3)c2n1 | 11 | 250 | 790 |  |
| N#Cc1ncc2cc(Cc3cccc4ccccc34)n(CCC3CCCCC3)c2n1 | 440 |  |  |  |
| N#Cc1ncc2cc(Cc3ccc(Cl)cc3)n(CCCC3CCCCC3)c2n1 | 150 | > 1000 | > 1000 |  |
| CC(=O)N1CCN(c2ccc(OCc3cc4cnc(C#N)nc4n3CCC3CCCCC3)cc2)CC1 | 9 | > 1500 | > 4000 | Cmax [4]: 34 nM; AUC [5]: 0.242 µM·h; clearance [6]: 66.7 mL/min/kg; half-life [7]: 1.2 h; bioavailability [8]: 47%; Activity [9]: Active |
| N#Cc1ncc2cc(Cc3ccc(Cl)cc3)n(CCc3ccc(Cl)cc3)c2n1 | 19 | > 1000 | 86 |  |
| COc1ccc(Cc2cc3cnc(C#N)nc3n2CCC2CCCCC2)cc1 | 110 | 280 | > 1000 |  |
| CC(=O)N1CCC(c2ccc(OCc3cc4cnc(C#N)nc4n3CCC3CCCCC3)cc2)CC1 | 15 | > 1000 | > 1000 | Cmax [4]: 17 nM; AUC [5]: 0.103 µM·h; clearance [6]: 88.3 mL/min/kg; half-life [7]: 1.3 h; bioavailability [8]: 25% |
| N#Cc1ncc2cc(COc3ccc(C(=O)O)cc3)n(CCC3CCCCC3)c2n1 | 16 | > 2000 | > 2000 | Activity [10]: inactive |
| N#Cc1ncc2cc(Cc3ccc(Cl)cc3)n(CCc3cccc(Cl)c3)c2n1 | 190 | > 1000 | 40 |  |
| CC(C)(C)Cn1c(Cc2ccc(Cl)cc2)cc2cnc(C#N)nc21 |  | < 1 | 96 |  |
| N#Cc1ncc2cc(COc3ccc(C(N)=O)cc3)n(CCC3CCCCC3)c2n1 | 2 | 280 | > 1000 | clearance [11]: 83.3 mL/min/kg; half-life [12]: 0.7 h; Cmax [4]: 25 nM; AUC [5]: 0.108 µM·h; bioavailability [13]: 21% |
| CC(C)C[C@@H](NC(=O)N1CCOCC1)C(=O)N[C@@H](/C=C/S(=O)(=O)c1ccccc1)CCc1ccccc1 |  |  |  | Activity [9]: Active |
| N#Cc1ncc2cc(CSc3ccncc3)n(CCC3CCCCC3)c2n1 | 6 | 480 | > 1000 |  |
| CCC(=O)Nc1ccc(OCc2cc3cnc(C#N)nc3n2CCC2CCCCC2)cc1 | 12 | > 1500 | > 4000 |  |

| SMILES | IC50 [1] [nM] | IC50 [2] [nM] | IC50 [3] [nM] | also measured |
| --- | --- | --- | --- | --- |
| N#Cc1ncc2cc(Cc3ccc(Cl)cc3)n(CCC3CCCCCC3)c2n1 | 33 | > 1000 | 840 |  |
| CC(=O)N1CC=C(c2ccc(OCc3cc4cnc(C#N)nc4n3CCC3CCCCC3)cc2)CC1 | 13 | > 1000 | > 1000 | Cmax [4]: 43 nM; AUC [5]: 0.346 µM·h; clearance [6]: 41.7 mL/min/kg; half-life [7]: 1.4 h; bioavailability [8]: 38% |
| CC(C)(C)CCCn1c(Cc2ccc(Cl)cc2)cc2cnc(C#N)nc21 | 320 | 100 | > 1000 |  |
| N#Cc1ncc2cc(Cc3ccc(Cl)cc3)n(CC3CCCCC3)c2n1 | 110 | 6 | 370 |  |
| N#Cc1ncc2cc(Cc3ccc(Cl)cc3)n(CCC3CCCC3)c2n1 | 7 | 17 | 260 |  |
| N#Cc1ncc2cc(COc3cccc(CCC(=O)O)c3)n(CCC3CCCCC3)c2n1 | 6 | > 5000 | > 5000 | Activity [10]: inactive |
| N#Cc1ncc2cc(Cc3ccc(Cl)cc3)n(CCC3CCCCCCC3)c2n1 | 99 | > 1000 | > 1000 |  |
| N#Cc1ncc2cc(CC3CCCCC3)n(CCC3CCCCC3)c2n1 | 140 |  | > 1000 |  |
| N#Cc1ncc2cc(Cc3ccc(Cl)cc3)n(CCc3ccccc3)c2n1 | 64 | 100 | 23 |  |
| CC(C)(C)CCn1c(Cc2ccc(Cl)cc2)cc2cnc(C#N)nc21 | 2 | < 1 | 18 | Activity [9]: Active |
| CC(=O)Nc1ccc(OCc2cc3cnc(C#N)nc3n2CCC2CCCCC2)cc1 | 8 | > 1000 | > 1000 |  |
| N#Cc1ncc2cc(COc3cccc(C(N)=O)c3)n(CCC3CCCCC3)c2n1 | 7 | 390 | > 1000 |  |
| N#Cc1ncc2cc(CNc3ccccc3)n(CCC3CCCCC3)c2n1 | 24 | > 1000 | > 1000 |  |
| N#Cc1ncc2cc(Cc3ccc(Cl)cc3)n(CCC3CCCCC3)c2n1 | 21 | 220 | 320 |  |
| N#Cc1ncc2cc(COc3ccccc3)n(CCC3CCCCC3)c2n1 | 10 | > 1000 | > 1000 |  |

Reference: ChEMBL document CHEMBL1155066, “Discovery of selective and nonpeptidic cathepsin S inhibitors” (Bioorg Med Chem Lett, 2008)
